The target in the assay is Cystic fibrosis transmembrane conductance regulator (Homo sapiens, UniProt P13569, F508DEL). Briefly: Correction of defective trafficking of human deltaF508 mutant CFTR protein expressed in FRT epithelial cells coexpressing YFP-H148Q/I152L protein assessed as iodide influx for 16 to 20 hrs by fluorescence assay. The class given is cell-based, Epithelial cell. The note with it: read-out: IC50 (the source's name). The procedure, abridged: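 FRT cells stably coexpressing human ΔF508-CFTR and YFP-H148Q/I152L, grown 24 h at 37 °C (5% CO2), then exposed 16–20 h to compound at various concentrations; DMSO vehicle negative control and a bithiazole benzamide positive control. Washed, 20 min in PBS with forskolin 20 μM plus genistein 50 μM. YFP fluorescence (ex 500/em 535 nm) read 2 s baseline, then 12 s after iodide-substituted PBS addition. Influx rate came from exponential fit of final 11.5 s, extrapolated initial slope, normalized to background-subtracted initial fluorescence. EC50/Vmax came from four-parameter logistic fit.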
Chain of Cystic fibrosis transmembrane conductance regulator (P13569 as listed by the source): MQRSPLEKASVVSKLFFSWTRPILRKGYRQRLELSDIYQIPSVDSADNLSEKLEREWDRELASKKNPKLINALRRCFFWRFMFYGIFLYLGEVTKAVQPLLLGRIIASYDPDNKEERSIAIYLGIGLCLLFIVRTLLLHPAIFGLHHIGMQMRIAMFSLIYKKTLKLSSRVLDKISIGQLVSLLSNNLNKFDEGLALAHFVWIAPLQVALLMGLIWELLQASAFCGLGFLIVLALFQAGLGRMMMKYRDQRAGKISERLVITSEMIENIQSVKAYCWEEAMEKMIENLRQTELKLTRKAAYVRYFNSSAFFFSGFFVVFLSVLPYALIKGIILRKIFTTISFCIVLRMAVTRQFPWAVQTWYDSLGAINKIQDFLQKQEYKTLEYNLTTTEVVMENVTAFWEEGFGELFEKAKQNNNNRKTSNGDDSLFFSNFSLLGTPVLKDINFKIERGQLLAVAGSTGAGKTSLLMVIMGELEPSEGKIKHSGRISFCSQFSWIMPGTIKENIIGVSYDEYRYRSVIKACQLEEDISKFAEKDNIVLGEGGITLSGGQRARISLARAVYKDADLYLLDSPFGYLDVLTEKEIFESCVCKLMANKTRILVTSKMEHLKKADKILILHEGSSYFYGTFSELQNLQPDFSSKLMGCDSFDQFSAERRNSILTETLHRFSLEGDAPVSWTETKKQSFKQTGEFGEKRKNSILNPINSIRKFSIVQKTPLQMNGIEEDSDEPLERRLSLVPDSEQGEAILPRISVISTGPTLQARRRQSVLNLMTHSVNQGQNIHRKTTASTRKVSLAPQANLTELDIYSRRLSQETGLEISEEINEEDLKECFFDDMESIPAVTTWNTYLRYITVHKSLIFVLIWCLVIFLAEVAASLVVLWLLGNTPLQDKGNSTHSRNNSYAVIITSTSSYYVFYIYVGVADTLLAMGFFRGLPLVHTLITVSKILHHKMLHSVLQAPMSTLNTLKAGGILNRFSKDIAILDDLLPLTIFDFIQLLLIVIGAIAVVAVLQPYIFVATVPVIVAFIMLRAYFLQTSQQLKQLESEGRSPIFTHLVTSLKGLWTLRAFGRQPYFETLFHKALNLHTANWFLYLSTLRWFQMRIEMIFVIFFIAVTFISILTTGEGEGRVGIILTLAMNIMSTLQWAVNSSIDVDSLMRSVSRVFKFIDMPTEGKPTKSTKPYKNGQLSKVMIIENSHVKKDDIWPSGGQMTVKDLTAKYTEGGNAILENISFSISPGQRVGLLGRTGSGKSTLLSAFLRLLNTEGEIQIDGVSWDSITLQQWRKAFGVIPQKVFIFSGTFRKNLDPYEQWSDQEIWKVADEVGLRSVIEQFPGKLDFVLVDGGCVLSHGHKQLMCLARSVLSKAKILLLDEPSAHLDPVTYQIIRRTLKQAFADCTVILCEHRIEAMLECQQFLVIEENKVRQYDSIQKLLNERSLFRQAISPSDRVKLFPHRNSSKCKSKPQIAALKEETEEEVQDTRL

In ChEMBL document CHEMBL3352726, “Constrained bithiazoles: small molecule correctors of defective ΔF508-CFTR protein trafficking” (J Med Chem, 2014) one finds EC50 data, which are given here for 23 compounds.

Consider `COc1ccc(Cl)cc1Nc1nc(-c2sc(NC(=O)c3ccccc3)nc2C)cs1`, for which the EC50 came out at 6 µM. For the compound `COc1ccc(Cl)cc1Nc1nc2c(s1)CCCc1nc(N)sc1-2`, the EC50 was found to be 11 µM. Next, `COc1ccc(Cl)cc1Nc1nc2c(s1)CCCc1nc(NC(=O)C3CC3)sc1-2`: 8.9 µM. Next, `COc1ccc(Cl)cc1Nc1nc2c(s1)CCCc1nc(NC(=O)C(C)C)sc1-2`: 5.8 µM. The result for `CCC(C)C(=O)Nc1nc2c(s1)-c1nc(Nc3cc(Cl)ccc3OC)sc1CCC2` (stereo not drawn) reads 6.6 µM.

For the compound `COC(=O)CCC(=O)Nc1nc2c(s1)-c1nc(Nc3cc(Cl)ccc3OC)sc1CCC2`, the EC50 was found to be 8.8 µM. As to `COc1ccc(Cl)cc1Nc1nc2c(s1)CCCc1nc(NC(=O)c3ccno3)sc1-2`, the EC50 is 4.8 µM. Take `COc1ccc(Cl)cc1Nc1nc2c(s1)CCCCc1nc(N)sc1-2`: the EC50 was 9.2 µM. Next, `COc1ccc(Cl)cc1Nc1nc2c(s1)CCCCc1nc(NC(=O)C(C)(C)C)sc1-2`: 4.1 µM; `COc1ccc(Cl)cc1Nc1nc2c(s1)CCCCc1nc(NC(=O)C3CC3)sc1-2`: 4.5 µM. Consider `COc1ccc(Cl)cc1Nc1nc2c(s1)CCCCc1nc(NC(=O)C(C)C)sc1-2`, for which the EC50 is 8.7 µM. As to `CCC(C)C(=O)Nc1nc2c(s1)-c1nc(Nc3cc(Cl)ccc3OC)sc1CCCC2` (stereo not drawn), the EC50 is 2.9 µM. Next, `COC(=O)CCC(=O)Nc1nc2c(s1)-c1nc(Nc3cc(Cl)ccc3OC)sc1CCCC2`: 8.3 µM; `COc1ccc(Cl)cc1Nc1nc2c(s1)CCCCc1nc(NC(=O)c3ccno3)sc1-2`: 6.6 µM; `CN(C)c1ccc(Cl)cc1Nc1nc2c(s1)CCCc1nc(NC(=O)C(C)(C)C)sc1-2`: 6.9 µM. Turning to `Cc1cccnc1Nc1nc2c(s1)CCCc1nc(NC(=O)C(C)(C)C)sc1-2`, the EC50 came out at 7.2 µM. Next, `CN(C)c1cccc(Nc2nc3c(s2)CCCc2nc(NC(=O)C(C)(C)C)sc2-3)c1`: 2.2 µM; `COc1ccc([N+](=O)[O-])cc1Nc1nc2c(s1)CCCc1nc(NC(=O)C(C)(C)C)sc1-2`: 3.6 µM; `CN(C)c1ccc(Cl)cc1Nc1nc2c(s1)CCCCc1nc(NC(=O)C(C)(C)C)sc1-2`: 2.1 µM. Consider `Cc1cccnc1Nc1nc2c(s1)CCCCc1nc(NC(=O)C(C)(C)C)sc1-2`, for which the EC50 worked out at 5.2 µM. Next, `CN(C)c1cccc(Nc2nc3c(s2)CCCCc2nc(NC(=O)C(C)(C)C)sc2-3)c1`: 5.2 µM; `COc1ccc([N+](=O)[O-])cc1Nc1nc2c(s1)CCCCc1nc(NC(=O)C(C)(C)C)sc1-2`: 0.9 µM; `COc1ccc(Cl)cc1Nc1nc2c(s1)CCCc1nc(NC(=O)C(C)(C)C)sc1-2`: 2.3 µM.
